7 compounds from PubChem BioAssay can be followed below.

A short description of test [1]: inhibitors of TNFa-induced NFkB p65 translocation, primary screen, imaging, HUVEC, MLSMR starter and 10KST1 sets (AID 438;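 active means inhibition above 20% together with a positive visual image hit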;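 further: compound added about 3h40 before a 20 min TNFalpha stimulation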;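 on inhibition: signal is the nuclear over cytoplasmic p65 intensity ratio per well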). The settings on record: HUVEC TNFa-induced p65 nuclear translocation; cell count: measured here: nuclei count (cytotoxicity indicator), at 2.08 µM; inhibition: at 2 µM, stronger effect = higher value, 0% TNFa-plus-vehicle, 100% no-TNFa wells.
Test [2] is described as follows: inhibitors of E-selectin induction by TNFa, primary screen, imaging, HUVEC, immunofluorescence, MLSMR starter and 10KST1 sets (AID 487;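 active means visually confirmed hit in the image check and inhibition above 20%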;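 on inhibition: signal is fraction of cell area covered by stained E-selectin grains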;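 on nuclei count: 100% = median nuclei count of all wells on the same plate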). To be noted: HUVEC TNFalpha-induced E-selectin immunofluorescence imaging, at 2 µM; inhibition: stronger effect = higher value; nuclei count: measured here: cell number, toxicity.
Test [3] can be described thus: DUSP6 inhibitors restoring Erk phosphorylation by chemical complementation, primary imaging in DUSP6-transfected HeLa (AID 609;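 active means compounds giving at least 50% inhibition in the cell-based MKP-3 phosphatase rescue imaging test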;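 on inhibition: phospho-Erk level distribution per well compared with pooled transfected vehicle control wells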). To be noted: HeLa MKP-3 transfected, phospho-Erk imaging KS statistic, at 10 µM, cells stimulated with TPA for 15 min.
The target of test [4] is Dual specificity protein phosphatase 6 (Homo sapiens) (UniProt Q16828). The description is as above. The settings on record: HeLa MKP-3 transfected, phospho-Erk imaging KS statistic; at 10 µM; stronger effect = higher value; cells stimulated with TPA for 15 min.
In test [5] the target is Voltage-gated potassium channel subunit beta-2 (Rattus norvegicus) (UniProt P62483). Put plainly: KvBeta enzyme negative modulators, primary screen, biochemical, NADPH fluorescence (AID 622;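 active means fluorescence slope higher than the sample average by over 3 SD, cut at about -0.22 in these data, passing the limit was not always enough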;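 further: slope of raw intensity against log time taken from 70 to 1610 s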). To be noted: recombinant KvBeta, 4-cyanobenzaldehyde reduction, at 10 µM, stronger effect = higher value.
For test [6] the target is unchanged. The experiment in a line: KvBeta positive modulators, primary screen, biochemical, NADPH fluorescence (AID 623;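 active means NADPH fluorescence slope more negative than the mean of all samples by about 3 SD, 99.7% confidence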;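 further: fluorescence intensity change per second fitted from 20 to 320 s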). To be noted: Recombinant KvBeta, NADPH fluorescence decrease slope, 10 min; at 10 µM; stronger effect = lower value.
Test [7] has as its target Muscarinic acetylcholine receptor M4 (Homo sapiens) (UniProt P08173). Put plainly: compounds altering M4/GIRK thallium flux, either direction, primary screen, M4 allosteric agonist project, cell-based, HEK293 M4/GIRK, BTC-AM (AID 625).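 Further: thallium influx through GIRK channels coupled to M4 in HEK293 cells with BTC-AM dye.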 To be noted: at 10 µM, actives lie on both sides. In outline: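 Material: M4/GIRK1/GIRK2 stable HEK293 cell line. Medium: pH 7.3 thallium assay buffer. Dosing: single compound concentration, 10 µM final. Schedule: 1 h dye loading, 2 min kinetic read. Measured by: kinetic fluorescence with BTC-AM dye. Read-out: post-addition slope, 15–24 s, of baseline-normalized fluorescence. Benchmarks: carbachol and DMSO controls.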

The nature of test [8]: inhibitors of larval lipid processing in zebrafish, primary screen, whole organism, PED6 fluorescence, gall bladder and intestine (AID 686;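 active means a full or partial loss of lipid-probe fluorescence in the fish gall bladder, intestine or both, judged by eye; inactive means no fluorescence loss, or compound toxic to the fish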;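 further: larvae 5 to 7 days old with five fish per well; signal comes from phospholipase A2 cleavage of quenched PED6 carried via bile; overnight exposure to compound and PED6 before scoring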). To be noted: Zebrafish larvae PED6 lipid processing, fluorescence scoring; screened at 20 µM (by protocol). The procedure, abridged:
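System: live zebrafish larvae aged 5-7 days, whole organism; measure: graded gall bladder and intestinal fluorescence inhibition per well; incubation: overnight exposure; reagent: ingested quenched lipid PED6 at 100 nM; signal: By-eye fluorescence microscopy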

Test [9] in a line: inhibitors of Chlamydomonas gravitaxis, primary screen, whole organism, Chlamydomonas reinhardtii, WT vs cilia-less mutant, absorbance, 96-well (AID 463189;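 active means inhibition at or above 50% relative to wild type and mutant plate controls; inactive means inhibition below 50%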;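 further: 0% = wild type cc124 cells in DMSO and 100% = ciliumless bld1 mutant cells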). The settings on record: OD600 absorbance, 2 days, at 10 µM, stronger effect = higher value.
[10] abbreviates: measured here: cell density z-score.
The mark [11] stands for this setting: measured here: nuclear c-Myc green intensity z-score.
[12] abbreviates: measured here: nuclear pErk red intensity z-score, stronger effect = higher value.

Active and inactive are the calls of the source.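 How the source made its calls, unless noted: active means fluorescence slope after compound addition differing from the mean of all tested samples at 99.7% confidence, mostly higher but some lower; inactive means the rest.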

Chain of Dual specificity protein phosphatase 6 (Homo sapiens) (Q16828 whole entry, looked up): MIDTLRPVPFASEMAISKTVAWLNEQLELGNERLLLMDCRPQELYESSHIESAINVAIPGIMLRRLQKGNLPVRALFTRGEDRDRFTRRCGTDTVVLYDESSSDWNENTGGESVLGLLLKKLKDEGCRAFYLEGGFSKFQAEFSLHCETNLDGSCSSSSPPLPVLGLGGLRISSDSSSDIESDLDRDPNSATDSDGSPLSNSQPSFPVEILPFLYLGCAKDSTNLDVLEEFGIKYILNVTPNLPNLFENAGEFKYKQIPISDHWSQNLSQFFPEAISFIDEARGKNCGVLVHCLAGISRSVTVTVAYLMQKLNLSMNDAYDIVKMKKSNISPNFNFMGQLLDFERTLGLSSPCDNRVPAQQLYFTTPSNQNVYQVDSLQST
Chain of Muscarinic acetylcholine receptor M4 (Homo sapiens) (P08173 whole entry, looked up): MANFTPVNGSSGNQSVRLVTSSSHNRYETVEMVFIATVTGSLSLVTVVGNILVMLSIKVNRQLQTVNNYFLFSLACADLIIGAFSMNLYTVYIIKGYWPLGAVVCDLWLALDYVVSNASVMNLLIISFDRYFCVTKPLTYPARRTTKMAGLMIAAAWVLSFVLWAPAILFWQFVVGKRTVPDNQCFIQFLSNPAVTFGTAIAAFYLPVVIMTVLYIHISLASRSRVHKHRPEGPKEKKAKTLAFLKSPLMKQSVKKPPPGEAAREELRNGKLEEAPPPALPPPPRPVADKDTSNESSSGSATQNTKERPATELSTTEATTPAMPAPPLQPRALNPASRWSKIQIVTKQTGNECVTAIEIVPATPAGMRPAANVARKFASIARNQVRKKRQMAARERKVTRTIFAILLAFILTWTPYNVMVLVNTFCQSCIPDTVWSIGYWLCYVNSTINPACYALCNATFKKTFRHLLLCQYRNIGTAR
Chain of Voltage-gated potassium channel subunit beta-2 (Rattus norvegicus) (P62483 whole entry, looked up): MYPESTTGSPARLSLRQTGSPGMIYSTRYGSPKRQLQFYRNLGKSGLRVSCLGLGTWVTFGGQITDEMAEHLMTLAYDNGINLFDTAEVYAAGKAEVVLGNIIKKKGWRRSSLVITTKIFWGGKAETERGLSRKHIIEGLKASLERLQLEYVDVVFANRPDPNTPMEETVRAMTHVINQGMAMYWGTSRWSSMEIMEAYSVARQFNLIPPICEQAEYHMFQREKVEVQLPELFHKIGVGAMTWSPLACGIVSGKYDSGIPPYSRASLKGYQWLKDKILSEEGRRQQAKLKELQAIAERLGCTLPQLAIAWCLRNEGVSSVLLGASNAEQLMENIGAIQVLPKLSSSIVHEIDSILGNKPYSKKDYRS

Take `O=C(NCc1ccccn1)c1coc(=O)c(Br)c1`: the cell count in test [1] came to 542. Further, the inhibition in test [1] was -1% (inactive); in test [2], 22.6% (inactive); in test [4] it was 9.61% (inactive); in test [9] it was 10.6% (inactive). The nuclei count in [2] was 119%. The z-score in test [3] (setting [10]) is -0.164; in test [3] (setting [11]), 0.668; in test [3] (setting [12]), -0.53. In addition, the fluorescence slope in [5] was -0.481 (inactive); in [7] it was 0.00581 (inactive). Also, the NADPH fluorescence slope in test [6] is -4e-05 (inactive). In addition, the compound was called inactive in test [8].
Take `COc1ccc(OC)c(C2C(C#N)=C(N)Oc3cc(C)n(Cc4ccccn4)c(=O)c32)c1` (stereo unspecified): in test [1], the cell count is 736. For the same compound, the inhibition in [1] was 3.4% (inactive); in test [2], -76% (inactive); in [4] it was 13.2% (inactive); in test [9], 11.4% (inactive). For the same compound, the nuclei count in test [2] was determined as 167%. Further, the z-score in test [3] (setting [10]) is 0.84; in test [3] (setting [11]), 0.709; in test [3] (setting [12]), -0.214. Moreover, the fluorescence slope was -0.443 (inactive) in test [5] and 0.0059 (inactive) in [7]. In addition, the NADPH fluorescence slope in [6] was -7.4e-05 (inactive). In addition, the result in test [8] was inactive.
For the compound `COc1ccc(/C(O)=C2\C(=O)C(=O)N(Cc3ccco3)C2c2cc(OC)ccc2OC)cc1` (stereo unspecified), the cell count in test [1] is 613. Besides, the inhibition in [1] was -13.1% (inactive); in test [2], -6% (inactive); in test [4], 5.42% (inactive); in test [9], -2.62% (inactive). In addition, the nuclei count in [2] was 161%. Moreover, the z-score is 0.378 in [3] (setting [10]), -0.392 in test [3] (setting [11]) and -0.39 in [3] (setting [12]). The fluorescence slope in test [5] is -0.452 (inactive); in test [7], 0.00573 (inactive). The NADPH fluorescence slope in test [6] is -1.6e-05 (inactive). For the same compound, the outcome in test [8] was inactive.
With `COC(=O)CC(=O)Cc1nc(N)nc(Nc2ccc(C)c(C)c2)n1`, the cell count in [1] amounted to 628. Besides, the inhibition was 1.8% (inactive) in [1], -16.8% (inactive) in test [2], -0.233% (inactive) in test [4] and 1.81% (inactive) in [9]. The compound also registered a nuclei count in test [2] of 133%. In addition, the z-score in [3] (setting [10]) amounted to 0.15; in test [3] (setting [11]), 0.484; in test [3] (setting [12]) it was 0.858. The fluorescence slope in [5] was -0.442 (inactive); in test [7] it was 0.00526 (inactive). For the same compound, the NADPH fluorescence slope in test [6] is -3e-05 (inactive). For the same compound, the outcome in [8] was inactive.
Take `O=C1C2ON(c3ccccc3)C(c3cccnc3)C2C(=O)N1Cc1ccccc1` (stereo unspecified): the cell count in test [1] was 620. Besides, the inhibition was -11% (inactive) in [1], -48.8% (inactive) in [2], 2.71% (inactive) in test [4] and -1.68% (inactive) in [9]. The same compound yielded a nuclei count in test [2] of 177%. Further, the z-score was 0.802 in [3] (setting [10]), 0.656 in [3] (setting [11]) and -1.11 in [3] (setting [12]). In addition, the fluorescence slope in [5] was -0.512 (inactive); in test [7], 0.00545 (inactive). Also, the NADPH fluorescence slope in [6] is -5.7e-05 (inactive). Also, the outcome in test [8] was inactive.
Regarding `COc1cccc(C2CC(c3ccccc3Cl)n3nc(N)nc3N2)c1` (stereo unspecified), the cell count in test [1] is 399. The inhibition was -1.4% (inactive) in test [1], -136% (inactive) in [2], 24.4% (inactive) in [4] and 29.4% (inactive) in [9]. In addition, the nuclei count in test [2] came out at 131%. Also, the z-score was 0.0849 in test [3] (setting [10]), 1.44 in test [3] (setting [11]) and -0.355 in test [3] (setting [12]). The values for the fluorescence slope in [5] and in test [7] were -0.464 (inactive) and 0.00588 (inactive), respectively. Also, the NADPH fluorescence slope in test [6] was -7.1e-05 (inactive). Further, the result in [8] was inactive.
In the case of `Cc1csc(SCCn2c(Br)nc3c2c(=O)[nH]c(=O)n3C)n1`, the cell count in test [1] came to 541. In addition, the inhibition is -22.3% (inactive) in [1], -35.3% (inactive) in [2], -12.6% (inactive) in test [4] and 31.8% (inactive) in [9]. In test [2], this compound returned a nuclei count of 180%. In addition, the figures for the z-score in [3] (setting [10]), in test [3] (setting [11]) and in [3] (setting [12]) were 0.452, 0.745 and 0.738, respectively. The fluorescence slope was -0.409 (inactive) in test [5] and 0.00514 (inactive) in test [7]. Moreover, in test [6], the NADPH fluorescence slope was -4.5e-05 (inactive). The compound was classed as inactive in test [8].

Usually inhibition stands for the relative decrease from the control value, in per cent.
